Results: ChEMBL document CHEMBL1145632, “Sulfamoyl benzamides as novel CB2 cannabinoid receptor ligands” (Bioorg Med Chem Lett, 2008)
Active and inactive are the calls of the source.

Columns and labels:
Cannabinoid receptor 2 [1] = biological target: T1, Cannabinoid receptor 2 (Homo sapiens, UniProt P34972); assay: Agonist activity at human cloned CB2 receptor by [35S]GTP-gamma-S binding assay; type: functional
Procedure, shortened: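 Stimulation of [35S]GTPγS binding used 25 µg membrane protein from cells expressing cloned human CB2. Mix: 100–150 pM [35S]GTPγS, 150 mM NaCl, 45 mM MgCl2, 3 µM GDP, 0.4 mM DTT, 1.0 mM EGTA, 1 mg/mL fatty-acid-free BSA in 50 mM Tris-HCl pH 7.0. Incubation was 6 h at room temperature, read by scintillation. Stimulation over basal (no agonist) is expressed as % of 10 µM WIN55212-2.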

Cannabinoid receptor 1 [2] = biological target: T2, Cannabinoid receptor 1 (Homo sapiens, UniProt P21554); assay: Displacement of [3H]CP-55940 from human cloned CB1 receptor
T2 sequence (P21554 whole entry): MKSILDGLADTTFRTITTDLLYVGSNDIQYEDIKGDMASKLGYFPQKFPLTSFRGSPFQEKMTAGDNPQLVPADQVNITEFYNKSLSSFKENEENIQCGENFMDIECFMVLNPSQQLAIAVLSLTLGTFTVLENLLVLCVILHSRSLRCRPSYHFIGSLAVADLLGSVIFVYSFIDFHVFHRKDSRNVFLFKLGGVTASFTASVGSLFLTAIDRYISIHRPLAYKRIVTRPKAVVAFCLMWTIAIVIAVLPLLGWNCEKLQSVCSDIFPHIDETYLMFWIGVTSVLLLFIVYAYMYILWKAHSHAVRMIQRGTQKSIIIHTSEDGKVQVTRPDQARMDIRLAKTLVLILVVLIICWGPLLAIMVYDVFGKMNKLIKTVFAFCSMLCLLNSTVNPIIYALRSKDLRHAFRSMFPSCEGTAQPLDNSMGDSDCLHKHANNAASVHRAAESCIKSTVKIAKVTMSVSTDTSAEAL
Procedure, shortened: (§1)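 Competition binding of 0.2–0.6 nM [3H]CP55940 to membranes from cells expressing cloned human CB1 or CB2 receptors. Buffer: 50 mM Tris-HCl pH 7.0, 5.0 mM MgCl2, 1.0 mM EGTA, 1.0 mg/mL fatty-acid-free BSA. Incubation was 120 min at 30 °C for CB1 and 60 min at room temperature for CB2. Samples were filtered and counted by scintillation. Nonspecific binding was set with 10 µM WIN55212-2. Ratio is Ki CB1/Ki CB2.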

Homo sapiens [3] = species on record: Homo sapiens; assay: Selectivity ratio of Ki for human cloned CB1 receptor to Ki for human cloned CB2 receptor; procedure, shortened: as §1
Cannabinoid receptor 1 [4] = biological target: T2, Cannabinoid receptor 1; assay: Agonist activity at human cloned CB1 receptor by [35S]GTPgammaS binding assay; type: functional
Homo sapiens [5] = species on record: Homo sapiens; assay: Selectivity ratio of EC50 for human cloned CB1 receptor to EC50 for human cloned CB2 receptor
Cannabinoid receptor 2 [6] = biological target: T1, Cannabinoid receptor 2; assay: Displacement of [3H]CP-55940 from human cloned CB2 receptor; procedure, shortened: as §1
Rattus norvegicus [7] = assay: Reversal of nerve injury-induced tactile allodynia in rat L5 spinal nerve ligation-induced nociception model at 60 mg/kg, ip; type: functional, organism-based; set-up: dose 60 mg/kg
Procedure, shortened: (§2)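 Rats with L5 spinal nerve ligation or hindpaw incision were dosed as stated. Read-out was paw-withdrawal threshold of the left hindpaw, reported as group mean ± SEM. Groups were compared by one-way ANOVA with protected t-test against the vehicle-treated surgery group.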

Cannabinoid receptor 1 [8] = biological target: T2, Cannabinoid receptor 1; assay: Displacement of [3H]CP-55940 from human cloned CB1 receptor at 10 uM
Rattus norvegicus [9] = assay: Toxicity in rat assessed as behavioral side effects upto 10 mg/kg, ip; type: organism-based; set-up: dose 10 mg/kg, route intraperitoneal; settings: in vivo
Rattus norvegicus [10] = assay: Antiallodynic effect in rat hind paw incision-induced nociception model at 100 mg/kg, ip; type: functional, organism-based; set-up: dose 100 mg/kg
Rattus norvegicus [11] = assay: Antiallodynic effect in rat hind paw incision-induced nociception model at 10 mg/kg, ip; type: functional, organism-based; set-up: dose 10 mg/kg; procedure, shortened: as §2
Rattus norvegicus [12] = assay: Toxicity in rat assessed as induction of catalepsy at 10 mg/kg, ip; type: organism-based; set-up: dose 10 mg/kg, route intraperitoneal; settings: in vivo
Rattus norvegicus [13] = assay: Reversal of nerve injury-induced tactile allodynia in rat L5 spinal nerve ligation-induced nociception model at 3 mg/kg, ip; type: functional, organism-based; set-up: dose 3 mg/kg; procedure, shortened: as §2
Rattus norvegicus [14] = assay: Toxicity in rat assessed as induction of catalepsy at 6 mg/kg, ip; type: organism-based; set-up: dose 6 mg/kg, route intraperitoneal; settings: in vivo
Rattus norvegicus [15] = assay: Antiallodynic effect in rat hind paw incision-induced nociception model at 30 mg/kg, ip; type: functional, organism-based; set-up: dose 30 mg/kg
Rattus norvegicus [16] = assay: Antiallodynic effect in rat hind paw incision-induced nociception model at 3 mg/kg, sc; type: functional, organism-based; set-up: dose 3 mg/kg; procedure, shortened: as §2

T1 sequence (P34972 whole entry): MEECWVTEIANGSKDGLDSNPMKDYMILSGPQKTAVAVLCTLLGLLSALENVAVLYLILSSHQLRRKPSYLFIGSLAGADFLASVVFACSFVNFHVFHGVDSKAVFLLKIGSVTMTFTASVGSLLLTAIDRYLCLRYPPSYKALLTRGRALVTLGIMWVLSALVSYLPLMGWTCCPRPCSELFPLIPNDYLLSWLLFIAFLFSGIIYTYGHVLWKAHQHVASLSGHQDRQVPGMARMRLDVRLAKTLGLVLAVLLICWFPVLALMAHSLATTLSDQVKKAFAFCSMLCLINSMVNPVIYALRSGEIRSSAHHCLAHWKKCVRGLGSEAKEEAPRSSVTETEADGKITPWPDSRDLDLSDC

Structure (SMILES)	EC50 (Cannabinoid receptor 2 [1])	Ki (Cannabinoid receptor 1 [2])	Ratio Ki (Homo sapiens [3])	EC50 (Cannabinoid receptor 1 [4])	Ratio EC50 (Homo sapiens [5])	Ki (Cannabinoid receptor 2 [6])	other results
Cc1ccc(C(=O)NC2C(C)CCCC2C)cc1S(=O)(=O)N1CCOCC1 (stereo not drawn)	44 nM	470 nM	5	540 nM	12	92 nM	–
CC(C)(C)CNC(=O)c1ccc(Br)c(S(=O)(=O)N2CCCCC2)c1	–	1300 nM	13	–	–	100 nM	–
Cc1ccc(C(=O)N[C@H]2C(C)(C)[C@H]3CC[C@]2(C)C3)cc1S(=O)(=O)N1CCOCC1	25 nM	540 nM	11	880 nM	35	48 nM	–
Cc1ccc(C(=O)NC(C)C23CC4CC(CC(C4)C2)C3)cc1S(=O)(=O)N1CCOCC1 (stereo not drawn)	9.3 nM	77 nM	5	290 nM	31	6.3 nM	–
CC(C)(C)CNC(=O)c1ccc(Br)c(S(=O)(=O)N2CCCC2)c1	–	2000 nM	5	–	–	400 nM	–
Cc1ccc(C(=O)NC2C3CC4CC(C3)CC2C4)cc1S(=O)(=O)N1CCOCC1 (stereo not drawn)	12 nM	33 nM	15	270 nM	23	5.6 nM	–
CC(C)(C)CNC(=O)c1ccc(Br)c(S(=O)(=O)N2CCOCC2)c1	–	1300 nM	3	–	–	450 nM	–
NCC1(CC(=O)O)CCCCC1	–	–	–	–	–	–	Activity (Rattus norvegicus [7]): Active
Cc1ccc(C(=O)NCC(C)(C)C)cc1S(=O)(=O)N1CCOCC1	1800 nM	> 1000 nM	> 3	> 1000 nM	–	390 nM	–
Cc1ccc(C(=O)NC(C(C)(C)C)C(C)(C)C)cc1S(=O)(=O)N1CCOCC1	21 nM	310 nM	9	920 nM	44	34 nM	–
Cc1ccc(C(=O)NC23CC4CC(CC(C4)C2)C3)cc1S(=O)(=O)N1CCOCC1	48 nM	260 nM	14	570 nM	12	19 nM	–
CN(Cc1ccccc1)S(=O)(=O)c1cc(C(=O)N[C@@H]2C(C)(C)[C@H]3CC[C@]2(C)C3)ccc1Br	–	> 1000 nM	> 100	–	–	11 nM	inhibition (Cannabinoid receptor 1 [8]): 33%
Cc1ccc(C(=O)N[C@@H]2C(C)(C)[C@H]3CC[C@]2(C)C3)cc1S(=O)(=O)N1CCOCC1	4.6 nM	130 nM	31	550 nM	120	3.9 nM	Activity (Rattus norvegicus [9]): Non-toxic; Activity (Rattus norvegicus [10]): inactive; Activity (Rattus norvegicus [11]): Active; Activity (Rattus norvegicus [12]): Non-toxic; Activity (Rattus norvegicus [13]): Active; Activity (Rattus norvegicus [14]): Non-toxic; Activity (Rattus norvegicus [15]): inactive
Cc1ccc(C(=O)NC(C)C(C)(C)C)cc1S(=O)(=O)N1CCOCC1 (stereo not drawn)	125 nM	1300 nM	9	2400 nM	19	180 nM	–
O=C(NCc1ccccc1)c1ccc(Br)c(S(=O)(=O)N2CCCCC2)c1	–	1100 nM	3	–	–	360 nM	–
CN1CC[C@]23c4c5ccc(O)c4O[C@H]2[C@@H](O)C=C[C@H]3[C@H]1C5	–	–	–	–	–	–	Activity (Rattus norvegicus [16]): Active
CC1(C)[C@H]2CC[C@](C)(C2)[C@@H]1NC(=O)c1ccc(Br)c(S(=O)(=O)N2CCOCC2)c1	8.8 nM	89 nM	25	560 nM	64	3.5 nM	–
CC(C)CNC(=O)c1ccc(Br)c(S(=O)(=O)N(C)Cc2ccccc2)c1	–	> 1000 nM	> 3	–	–	340 nM	–
CC1(C)[C@H]2CC[C@](C)(C2)[C@@H]1NC(=O)c1ccc(Br)c(S(=O)(=O)N2CCCC2)c1	4.3 nM	110 nM	12	220 nM	51	9.4 nM	–
Cc1ccc(C(=O)N[C@H]2CC3CC[C@@]2(C)C3(C)C)cc1S(=O)(=O)N1CCOCC1	14 nM	50 nM	7	210 nM	15	8.1 nM	–
Cc1ccc(C(=O)NCC23CC4CC(CC(C4)C2)C3)cc1S(=O)(=O)N1CCOCC1	25 nM	91 nM	9	210 nM	8	10 nM	–
CN(Cc1ccccc1)S(=O)(=O)c1cc(C(=O)NCC(C)(C)C)ccc1Br	–	> 1000 nM	> 2	–	–	430 nM	–
COc1cccc(CNC(=O)c2ccc(Br)c(S(=O)(=O)N3CCCCC3)c2)c1	–	1400 nM	7	–	–	200 nM	–
CC1(C)[C@H]2CC[C@](C)(C2)[C@@H]1NC(=O)c1ccc(Br)c(S(=O)(=O)N2CCCCC2)c1	6.6 nM	93 nM	7	280 nM	42	13 nM	–
CC(C)CNC(=O)c1ccc(Br)c(S(=O)(=O)N2CCCCC2)c1	–	> 1000 nM	> 2	–	–	410 nM	–
O=C(NCc1cccnc1)c1ccc(Br)c(S(=O)(=O)N2CCCCC2)c1	–	1800 nM	5	–	–	320 nM	–
